ChEMBL document CHEMBL3227955, “Studies on the mechanism of antiviral action of 1-(beta-D-ribofuranosyl)-1,2,4-triazole-3-carboxamide (ribavirin)” (J Med Chem, 1979)
The source made the active and inactive calls. The rule behind the calls is not given here.

Species on record: Rattus norvegicus
Assay: Activity at rat liver nucleoside kinase assessed as phosphorylation using [gamma-32P]-ATP after 10 to 20 mins
Method in brief: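 Rat liver nucleoside kinase was the 55–90% (NH4)2SO4 fraction of the 144000g supernatant, dialyzed. The medium was 50 mM Tris-HCl pH 8.0, 5 μM MgCl2 (so in the source), 25 mM KCl, 1 mM [γ-32P]ATP, and pyruvate kinase with 2 mM phosphoenolpyruvate. Incubation was 10 or 20 min at 37 °C, stopped by 1 min at 100 °C. Liberated Pi was precipitated with added 0.1 mM K2HPO4.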
In the case of `Nc1ncnc2c1ncn2[C@@H]1O[C@H](CO)[C@@H](O)[C@H]1O`, the Activity is reported as “Active”.
In the case of `CO[C@H]1[C@@H](O)[C@H](n2cnc(C(N)=O)n2)O[C@@H]1CO`, the Activity is reported as “inactive”.
For `O=C(O)c1ncn([C@@H]2O[C@H](CO)[C@@H](O)[C@H]2O)n1`, the Activity was “inactive”.
In the case of `CO[C@@H]1[C@H](O)[C@@H](CO)O[C@H]1n1cnc(C(N)=O)n1`, the Activity is reported as “inactive”.
For `OC[C@H]1O[C@@H](n2cncn2)[C@H](O)[C@@H]1O`, the Activity was “inactive”.
With `NC(=O)c1ncn([C@@H]2O[C@H](CO)[C@@H](O)[C@H]2O)n1` the Activity was “Active”.

Biological target: not listed separately
Assay: Inhibition of rat spleen IMP dehydrogenase using NAD and IMP up to 1 hr
Format: tissue-based
Method in brief: (§1)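 Rat spleen IMP dehydrogenase was the 30–40% (NH4)2SO4 fraction, dialyzed, at 0.66 mg protein/mL. Buffer was 0.1 M phosphate pH 7.7 with 1 mM EDTA, 0.5 mM 2-mercaptoethanol and 0.2 mM each NAD and IMP, started with IMP. A340 change against a no-IMP blank was followed at 37 °C for up to 1 h. Activity was expressed relative to the no-inhibitor rate.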
Work on `NC(=O)c1ncn([C@@H]2O[C@H](COP(=O)(O)O)[C@@H](O)[C@H]2O)n1` [RIBAVIRIN MONOPHOSPHATE] yielded an IC50 of 2 µM.
`O=C(O)c1ncn([C@@H]2O[C@H](COP(=O)(O)O)[C@@H](O)[C@H]2O)n1` showed an IC50 of 70 µM.

Species on record: Rattus norvegicus
Assay: Inhibition of rat spleen IMP dehydrogenase using NAD and IMP at 200 uM up to 1 hr
Format: tissue-based
Method in brief: as §1
In the case of `CO[C@@H]1[C@H](O)[C@@H](COP(=O)(O)O)O[C@H]1n1cnc(C(N)=O)n1`, the inhibition is reported as “inactive”.
For `O=P(O)(O)OC[C@H]1O[C@@H](n2cncn2)[C@H](O)[C@@H]1O`, the inhibition was “inactive”.
In the case of `CO[C@H]1[C@@H](O)[C@H](n2cnc(C(N)=O)n2)O[C@@H]1COP(=O)(O)O`, the inhibition is reported as “inactive”.
